Calls of active or inactive are those of the source. The calls are words filed in the database; no cut-off is given here.
Columns and labels:
Plasmodium falciparum [1] = experiment: Binding affinity to Plasmodium falciparum GRP94 nucleotide binding domain at 0.5 mM by SYPRO orange dye based DSF analysis
In short: (§1)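 Recombinant P. falciparum Hsp90 or GRP94 nucleotide-binding domain (0.05–0.2 mg/mL, optimized per protein) in 25 mM HEPES pH 7.5, 250 mM NaCl. Compound final concentration was 0.5 mM, with SYPRO Orange at 1:1000. Samples were heated from 18 to 90 °C at 1 °C/min. Tm was taken as the Boltzmann-fit inflection point. ΔTm = Tm with ligand minus Tm without, and shifts beyond ±1 °C were counted significant.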

[2] = molecular target: T1, HSP90 (Plasmodium falciparum 3D7) (UniProt Q8IL32); experiment: Binding affinity to Plasmodium falciparum HSP90 nucleotide binding domain at 0.5 mM by SYPRO orange dye based DSF analysis; in short: as §1
T1 sequence (whole entry): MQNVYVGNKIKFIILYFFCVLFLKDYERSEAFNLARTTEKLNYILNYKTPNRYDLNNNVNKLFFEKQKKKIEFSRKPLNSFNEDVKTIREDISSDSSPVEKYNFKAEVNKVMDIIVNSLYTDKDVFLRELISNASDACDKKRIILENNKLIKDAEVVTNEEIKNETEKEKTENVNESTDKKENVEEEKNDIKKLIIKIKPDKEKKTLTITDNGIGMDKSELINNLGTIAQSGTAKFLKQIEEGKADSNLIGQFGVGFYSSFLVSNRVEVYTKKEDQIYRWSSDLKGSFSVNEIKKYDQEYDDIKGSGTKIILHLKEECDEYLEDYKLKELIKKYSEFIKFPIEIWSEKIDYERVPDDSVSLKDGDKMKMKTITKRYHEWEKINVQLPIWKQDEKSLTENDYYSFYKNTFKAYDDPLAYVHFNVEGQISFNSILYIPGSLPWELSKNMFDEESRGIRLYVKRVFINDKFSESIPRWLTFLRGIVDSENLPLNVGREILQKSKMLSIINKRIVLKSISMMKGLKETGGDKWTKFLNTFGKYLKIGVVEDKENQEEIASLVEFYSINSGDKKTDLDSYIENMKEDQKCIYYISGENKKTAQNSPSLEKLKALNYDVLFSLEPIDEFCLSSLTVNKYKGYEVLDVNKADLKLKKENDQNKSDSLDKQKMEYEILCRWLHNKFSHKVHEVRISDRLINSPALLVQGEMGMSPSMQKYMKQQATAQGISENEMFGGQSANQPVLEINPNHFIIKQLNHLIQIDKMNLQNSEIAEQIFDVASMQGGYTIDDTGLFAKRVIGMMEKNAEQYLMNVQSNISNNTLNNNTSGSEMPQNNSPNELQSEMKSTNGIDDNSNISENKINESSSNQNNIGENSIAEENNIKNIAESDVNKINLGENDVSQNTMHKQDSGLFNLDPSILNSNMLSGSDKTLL

Plasmodium falciparum [3] = experiment: Antiplasmodial activity against multidrug-resistant Plasmodium falciparum FCR-3 by [3H]-hypoxanthine incorporation assay; format: functional, organism-based, FCR-3/Gambia
In short: (§2)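 Blood-stage P. falciparum 3D7 and FCR-3 were tested by a modified [3H]-hypoxanthine incorporation assay. Chloroquine was the reference in all runs.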

[4] = Cytotoxicity against human HepG2A16 cells; format: cell-based
[5] = Selectivity index, ratio of CC50 for human HepG2A16 cells by MTT assay to IC50 for multidrug-resistant Plasmodium falciparum FCR-3; format: toxicity
In short: (§3)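 HepG2-A16 human hepatoma cells were tested by MTT viability assay to give CC50. Blood-stage activity was measured against the multidrug-resistant P. falciparum FCR-3 strain by [3H]-hypoxanthine incorporation to give IC50. SI = CC50 HepG2 / FCR-3 IC50.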

[6] = Selectivity index, ratio of CC50 for human HepG2A16 cells to IC50 for multidrug-resistant Plasmodium falciparum FCR-3; format: toxicity; in short: as §3
[7] = Cytotoxicity against human HepG2A16 cells by MTT assay; format: cell-based
In short: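 MTT viability assay on HepG2-A16 cells, giving CC50 values.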

Plasmodium falciparum [8] = experiment: Antiplasmodial activity against chloroquine-sensitive Plasmodium falciparum 3D7 by [3H]-hypoxanthine incorporation assay; format: functional, organism-based; in short: as §2
[9] = molecular target: T1, HSP90 (Plasmodium falciparum 3D7); experiment: Binding affinity to Plasmodium falciparum HSP90 nucleotide binding domain by SPR analysis
In short: (§4)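 Purified PfHsp90 and PfGRP94 nucleotide-binding domains were amine-coupled to a CM5 chip (3000 and 7000 RU, respectively), with a blank reference surface. Seven compound concentrations (0.4 nM–1 mM) were injected in triplicate at 30 µL/min, 25 °C, in random order. Running buffer: 10 mM HEPES pH 7.4, 150 mM NaCl, 0.005% P20, 1% DMSO, 2 mM MgCl2. Kd came from double-referenced sensorgrams.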

Plasmodium falciparum [10] = experiment: Binding affinity to Plasmodium falciparum GRP94 nucleotide binding domain by SPR analysis; in short: as §4
Plasmodium berghei = experiment: Antiplasmodial activity against Plasmodium berghei ANKA infected in mouse assessed as inhibition of parasitemia at 50 mg/kg/day, po for 4 consecutive days starting from 2 hrs post infection by MSF assay relative to control; format: functional
In short: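 Swiss male mice (20 ± 2 g) infected ip with 10^7 P. berghei ANKA parasitized cells (day 0). Five per group dosed orally 2 h after infection and daily on days 0–3. Test compounds at 50 mg/kg/day in water:DMSO; chloroquine diphosphate at 3 mg/kg/day; vehicle controls. Parasitemia measured on day 4 by MSF assay; survival checked daily.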

| Compound | Activity (Plasmodium falciparum [1]) | Activity [2] | IC50 (Plasmodium falciparum [3]) | CC50 [4] | Ratio CC50/IC50 [5] | Ratio CC50/IC50 [6] | CC50 [7] | IC50 (Plasmodium falciparum [8]) | Activity [9] | Activity (Plasmodium falciparum [10]) | inhibition (Plasmodium berghei) | CC50 ([4]; HepG2A16 cells) | selectivity ratio ([6]; HepG2A16 cells, read-out: Ratio CC50/IC50) |
| --- | --- | --- | --- | --- | --- | --- | --- | --- | --- | --- | --- | --- | --- |
| Nc1ncnc2c1ncn2[C@@H]1O[C@H](COP(=O)(O)OP(=O)(O)O)[C@@H](O)[C@H]1O | Active | Active | – | – | – | – | – | – | – | – | – | – | – |
| N#Cc1ccc(N2CCC(NCCC(O)c3ccc(F)c4ccccc34)CC2)c(C(F)(F)F)c1 (stereo in doubt; (-)-72) | – | – | 0.39 µM | 27.8 µM | 28 | 11 | 11 µM | 0.28 µM | – | – | – | – | – |
| OC(CCN1CCN(c2ccccc2C(F)(F)F)CC1)c1ccc(F)c2ccccc12 (stereo in doubt; 55) | inactive | inactive | – | – | – | – | – | – | inactive | inactive | inactive | – | – |
| O=[N+]([O-])c1ccc(N2CCC(NCCC(O)c3ccc(F)c4ccccc34)CC2)c(C(F)(F)F)c1 (single isomer, unassigned; (-)) | – | – | 0.87 µM | 4.13 µM | 23 | 32 | 20 µM | 1.79 µM | – | – | – | – | – |
| N#Cc1ccc(N2CCC(NCCC(O)c3ccc(F)c4ccccc34)CC2)c(C(F)(F)F)c1 (stereo in doubt; 72) | inactive | inactive | – | – | – | – | – | – | inactive | inactive | – | – | – |
| OC(CCN1CCN(c2ccccc2C(F)(F)F)CC1)c1ccc(F)c2ccccc12 (single isomer, unassigned; (-)) | – | – | 0.2 µM | 61.5 µM | 91 | 308 | 18.2 µM | 0.88 µM | – | – | – | – | – |
| N#Cc1ccc(N2CCC(NCCC(O)c3ccc(F)c4ccccc34)CC2)c(C(F)(F)F)c1 (single isomer, unassigned; (+)) | – | – | 0.65 µM | 79.9 µM | 29 | 58 | 18.8 µM | 5.72 µM | – | – | – | – | – |
| O=[N+]([O-])c1ccc(N2CCC(NCCC(O)c3ccc(F)c4ccccc34)CC2)c(C(F)(F)F)c1 (stereo in doubt; 8) | inactive | inactive | – | – | – | – | – | – | inactive | inactive | – | – | – |
| O=[N+]([O-])c1ccc(N2CCC(NCCC(O)c3ccc(F)c4ccccc34)CC2)c(C(F)(F)F)c1 (single isomer, unassigned; (+)) | – | – | 0.19 µM | 37.6 µM | 201 | 420 | 38.3 µM | 0.48 µM | – | – | – | – | – |
| COc1ccccc1N1CCN(CCC(O)c2ccc(F)cc2)CC1 (single isomer, unassigned; (-)) | – | – | 0.66 µM | – | 22 | > 219.9 | 14.3 µM | 1.24 µM | – | – | – | – | – |
| COc1ccccc1N1CCN(CCC(O)c2ccc(F)cc2)CC1 (single isomer, unassigned; (+)) | – | – | 12.2 µM | – | 8 | > 11.8 | 96 µM | 28.7 µM | – | – | – | > 145 µM | – |
| COc1ccccc1N1CCN(CCC(O)c2ccc(F)cc2)CC1 (stereo in doubt; 66) | inactive | inactive | – | – | – | – | – | – | inactive | inactive | – | – | – |
| Nc1ncnc2c1ncn2[C@@H]1O[C@H](COP(=O)(O)OP(=O)(O)OP(=O)(O)O)[C@@H](O)[C@H]1O | Active | Active | – | – | – | – | – | – | – | – | – | – | – |
| OC(CCN1CCN(c2ccccc2C(F)(F)F)CC1)c1ccc(F)c2ccccc12 (single isomer, unassigned; (+)) | – | – | 0.21 µM | – | 51 | – | 10.8 µM | 0.54 µM | – | – | – | 36.1 µM | 172 |

From ChEMBL document CHEMBL4152256, “Structure-activity relationship of new antimalarial 1-aryl-3-susbtituted propanol derivatives: Synthesis, preliminary toxicity profiling, parasite life cycle stage studies, target exploration, and targeted delivery” (Eur J Med Chem, 2018)
